Experiment [1] has as its target T1, Cytosolic phospholipase A2 (Homo sapiens, UniProt P47712).
T1 sequence (P47712 whole entry): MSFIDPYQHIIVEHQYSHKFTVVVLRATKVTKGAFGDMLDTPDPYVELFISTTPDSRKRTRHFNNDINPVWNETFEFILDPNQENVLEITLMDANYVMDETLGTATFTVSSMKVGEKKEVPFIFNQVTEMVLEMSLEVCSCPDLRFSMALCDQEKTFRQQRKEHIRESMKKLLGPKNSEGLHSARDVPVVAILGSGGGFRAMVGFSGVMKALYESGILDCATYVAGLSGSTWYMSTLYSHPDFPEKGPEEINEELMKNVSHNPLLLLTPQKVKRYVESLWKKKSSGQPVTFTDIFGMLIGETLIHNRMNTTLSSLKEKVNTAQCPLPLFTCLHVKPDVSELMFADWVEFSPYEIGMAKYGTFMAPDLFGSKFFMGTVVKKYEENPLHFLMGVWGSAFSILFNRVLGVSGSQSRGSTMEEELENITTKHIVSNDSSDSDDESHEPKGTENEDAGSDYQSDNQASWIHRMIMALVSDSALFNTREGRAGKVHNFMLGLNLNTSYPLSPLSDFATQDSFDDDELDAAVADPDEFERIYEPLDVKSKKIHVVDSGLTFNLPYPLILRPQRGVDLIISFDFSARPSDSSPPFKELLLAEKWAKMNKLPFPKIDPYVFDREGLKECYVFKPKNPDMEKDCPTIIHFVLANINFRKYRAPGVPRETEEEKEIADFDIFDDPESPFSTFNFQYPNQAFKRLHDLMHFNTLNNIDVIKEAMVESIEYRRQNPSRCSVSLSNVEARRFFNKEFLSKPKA
Briefly: Inhibition of Human cPLA2 alpha using Enzyme assay(PC/DOG assay).

Experiment [2] relates to THP-1. The experiment is described as follows: Inhibition of arachidonic acid production from THP-1 cells stimulated with A-23187 using cellular assay. The experiment is classed as functional, cell-based. The following applies: Homo sapiens. In outline:
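DMSO-differentiated THP-1 cells (1.3% DMSO for 2 days in RPMI 1640/10% FCS), washed with PBS, held in Hanks' saline pH 7.6 plus 0.1% BSA. Preincubated with inhibitor 15 min at 37 °C, then stimulated with 3 µM calcium ionophore A23187 for 20 min at 37 °C. Arachidonic acid release measured; IC50, mean ± SD, n=3 independent determinations.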

Experiment [3] has as its system THP-1. Briefly: Effect of pyrrolidine derivatives on production of eicosanoids from THP-1 cells stimulated with A-23187 using cellular assay on LTC-4. To be noted: Homo sapiens. The experiment is classed as functional, cell-based. In outline: (§1)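 THP-1 cells grown in RPMI 1640 with 10% FCS, differentiated with 1.3% DMSO for 2 days, PBS-washed, suspended in Hanks' saline pH 7.6 with 0.1% BSA. Inhibitor preincubation 15 min at 37 °C, then 3 µM A23187 for 20 min at 37 °C. Stopped on ice; supernatant LTC4 and PGE2 measured by radio immunoassay and enzyme immunoassay. IC50, mean ± SD of three independent determinations.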

In experiment [4] the test system is THP-1. The experiment is described as follows: Effect on production of eicosanoids from THP-1 cells stimulated with A-23187 using cellular assay on PGE-2. The experiment is classed as functional, cell-based. To be noted: Homo sapiens. In outline:
as §1

Experiment [5] has as its system THP-1. The experiment is described as follows: Effect of pyrrolidine derivatives on production of eicosanoids from THP-1 cells stimulated with A-23187 using cellular assay on PGE-2, LTC-4. The experiment is classed as functional, cell-based. The following applies: Homo sapiens. Summed up:
as §1

The test system of experiment [6] is THP-1. Briefly: Effect on production of eicosanoids from THP-1 cells stimulated with A-23187 using cellular assay on PGE-2, LTC-4. The experiment is classed as functional, cell-based. The following applies: Homo sapiens. In outline: as §1

Each structure is given as a SMILES string.

A word on the IC50: it is the midpoint of a concentration-inhibition curve. The low end stands for greater potency, the high end for weaker potency.

On to `CC(C)Cc1cccc(Br)c1O[C@@H]1C[C@@H](CNC(=O)c2ccc(/C=C3\SC(=O)NC3=O)cc2)N(C(=O)c2ccccc2C(=O)c2ccc(F)cc2F)C1`, for which the IC50 was determined as 0.022 µM in experiment [1] and 0.22 µM in the experiment with THP-1 [2].

Take `O=C1NC(=O)/C(=C/c2ccc(C(=O)NC[C@@H]3C[C@@H](OCc4ccccc4-c4ccccc4)CN3C(=O)c3ccc(C(=O)c4ccccc4)cc3)cc2)S1`: the IC50 in experiment [1] is greater than 10 µM; with THP-1 [2] it was 5.5 µM.

As to `CC(C)CN(Cc1ccccc1-c1ccccc1)[C@@H]1C[C@@H](CNC(=O)/C=C/c2ccc(/C=C3\SC(=O)NC3=O)cc2)N(C(=O)c2ccccc2C(=O)c2ccc(F)cc2)C1`, the half-maximal inhibitory concentration (IC50) with THP-1 [2] is 0.052 µM.

`O=C1NC(=O)/C(=C/c2ccc(C(=O)NC[C@@H]3C[C@@H](OCc4ccccc4-c4ccccc4)CN3C(=O)c3ccccc3C(=O)c3ccc(F)cc3F)cc2)S1`: the IC50 amounted to 0.049 µM in experiment [1] and 0.23 µM in the experiment with THP-1 [2].

As for `O=C1NC(=S)S/C1=C\c1ccc(C(=O)NC[C@@H]2C[C@@H](SCc3ccccc3-c3ccccc3)CN2C(=O)c2ccccc2C(=O)c2ccc(F)cc2)cc1`, the figures for the IC50 (in experiment [1]; in the experiment with THP-1 [2]) were 0.072 µM and 0.4 µM, respectively.

`O=C1NC(=O)/C(=C/c2ccc(C(=O)NC[C@@H]3C[C@@H](SCc4ccccc4-c4ccccc4)CN3C(=O)c3ccccc3C(=O)c3ccc(F)cc3)cc2)S1` returned an IC50 with THP-1 [2] of 0.25 µM. This lies in the sub-micromolar range.

As to `CC(C)Cc1cccc(Br)c1O[C@@H]1C[C@@H](CNC(=O)c2ccc(/C=C3\SC(=O)NC3=O)cc2)N(C(=O)c2ccccc2C(=O)c2ccc(F)cc2)C1`, the 50% inhibitory concentration (IC50) was found to be 0.038 µM in experiment [1] and 0.3 µM in the experiment on THP-1 [2].

In the case of `O=C1NC(=O)/C(=C/c2ccc(C(=O)NC[C@@H]3C[C@@H](OCc4ccccc4-c4ccccc4)CN3C(=O)c3cccc(C(=O)c4ccccc4)c3)cc2)S1`, the IC50 in experiment [1] is greater than 10 µM; with THP-1 [2], 5.9 µM.

Regarding `O=C1NC(=O)/C(=C/c2ccc(C(=O)NC[C@@H]3C[C@@H](OCc4ccccc4-c4ccccc4)CN3C(=O)c3ccccc3C(=O)c3ccccc3)cc2)S1`, the concentration for half-maximal inhibition (IC50) amounted to 0.37 µM in the experiment with THP-1 [3], 0.41 µM in the experiment on THP-1 [4], 0.165 µM in experiment [1] and 0.67 µM with THP-1 [2].

For `O=C1NC(=O)/C(=C/c2ccc(C(=O)NC[C@@H]3C[C@@H](Oc4ccccc4-c4ccccc4)CN3C(=O)c3ccccc3C(=O)c3ccc(F)cc3)cc2)S1`, the figures for the IC50 with THP-1 [4] and with THP-1 [2] were 0.21 µM and 0.31 µM, respectively.

Turning to `O=C1NC(=S)S/C1=C\c1ccc(C(=O)NC[C@@H]2C[C@@H](OCc3ccccc3-c3ccccc3)CN2C(=O)c2ccccc2C(=O)c2ccc(F)cc2)cc1`, the IC50 in experiment [1] worked out at 0.09 µM; with THP-1 [2], 0.7 µM.

In the case of `O=C1NC(=S)S/C1=C\c1ccc(C(=O)NC[C@@H]2C[C@@H](Oc3ccccc3-c3ccccc3)CN2C(=O)c2ccccc2C(=O)c2ccc(F)cc2)cc1`, the IC50 in experiment [1] worked out at 0.083 µM; in the experiment on THP-1 [2] it was 0.66 µM.

For `CC(C)CN(Cc1ccccc1-c1ccccc1)[C@@H]1C[C@@H](CNC(=O)c2ccc(/C=C3\SC(=O)NC3=O)cc2)N(C(=O)c2ccccc2C(=O)c2ccc(F)cc2)C1`, the IC50 in experiment [1] was 0.021 µM; in the experiment with THP-1 [2], 0.18 µM.

In the case of `CC(C)CN(Cc1ccccc1-c1ccccc1)[C@@H]1C[C@@H](CNC(=O)/C=C/c2ccc(/C=C3\SC(=O)NC3=O)cc2)N(C(=O)c2ccccc2C(=O)c2ccc(F)cc2F)C1`, the values for the half-inhibitory concentration (IC50) in the experiment on THP-1 [5], in the experiment on THP-1 [6] and with THP-1 [2] were 0.013 µM, 0.031 µM and 0.022 µM, respectively.

Consider `CC(C)CN(Cc1ccccc1-c1ccccc1)[C@@H]1C[C@@H](CNC(=O)c2ccc(/C=C3\SC(=O)NC3=O)cc2)N(C(=O)c2ccccc2C(=O)c2ccc(F)cc2F)C1`, for which the IC50 in experiment [1] is 0.0062 µM; with THP-1 [2], 0.047 µM.

For `CC(C)Cc1cccc(-c2ccccc2C(C)C)c1O[C@@H]1C[C@@H](CNC(=O)c2ccc(/C=C3\SC(=O)NC3=O)cc2)N(C(=O)c2ccccc2C(=O)c2ccc(F)cc2)C1`, the concentration for half-maximal inhibition (IC50) was 0.0053 µM in experiment [1] and 0.092 µM with THP-1 [2].

On to `CC(C)Cc1cccc(-c2ccccc2C(C)C)c1O[C@@H]1C[C@@H](CNC(=O)c2ccc(/C=C3\SC(=O)NC3=O)cc2)N(C(=O)c2ccccc2C(=O)c2ccc(F)cc2F)C1`, for which the IC50 in experiment [1] amounted to 0.0021 µM; in the experiment with THP-1 [2] it was 0.055 µM.

Turning to `O=C1NC(=O)/C(=C/c2ccc(C(=O)NC[C@@H]3C[C@@H](OCc4ccccc4-c4ccccc4)CN3C(=O)c3ccccc3C(=O)c3ccc(F)cc3)cc2)S1`, the half-inhibitory concentration (IC50) in the experiment with THP-1 [5] was 0.26 µM; in the experiment on THP-1 [6] it was 0.26 µM; in experiment [1] it was 0.078 µM; in the experiment on THP-1 [2], 0.32 µM.

Take `COc1ccc2c(c1)c(CC(=O)O)c(C)n2C(=O)c1ccc(Cl)cc1` [INDOMETHACIN]: the results for the IC50 in the experiment with THP-1 [5], with THP-1 [6] and in the experiment with THP-1 [2] were greater than 10 µM, 0.0036 µM and greater than 10 µM, respectively.

The values are drawn from ChEMBL document CHEMBL1132972, “Pyrrolidine inhibitors of human cytosolic phospholipase A(2)” (J Med Chem, 2000).
